Compounds with a hit are over-represented: about 4% of the library has one in this group of screens.
OX1R antag-1: blocks the human orexin 1 receptor; CHO/OX1R cells, Fluo-8 calcium fluorescence, orexin A; inhibition, % at 5 µM; actives 0.43% (n = 330,000); AID 434989;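 active = inhibition above its plate's threshold, mean inhibition of all tested compounds on the plate plus 3 SD, cut at about 37% in these data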;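 note: 0% = orexin A challenge wells and 100% = SB-334867-A antagonist wells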
OX1R antag-2: OX1R (human) antagonism. O43613. OX1R-expressing cells, FRET antagonist read-out. inhibition, % at 6.6 µM. actives 1.8% (n = 330,000). AID 485270; in the data active = inhibition mostly above about 38%, no sharp cut-off; inactive = mostly below about 40%;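 note: 0% = agonist challenge alone and 100% = reference antagonist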
TAAR1 antag: human TAAR1 antagonism; Q96RJ0; CHO RD-HGA16 TAAR1, Fluo-8 calcium fluorescence, antagonist; inhibition, % at 3 µM; actives 1.5% (n = 360,000);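 active = inhibition above a per-plate cutoff, the mean inhibition of test compounds on that plate plus 3 SD, cut at about 49% in these data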;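 note: 0% = DMSO plus EC80 beta-PEA response and 100% = DMSO alone without agonist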
Target sequence (Q96RJ0 whole entry, looked up): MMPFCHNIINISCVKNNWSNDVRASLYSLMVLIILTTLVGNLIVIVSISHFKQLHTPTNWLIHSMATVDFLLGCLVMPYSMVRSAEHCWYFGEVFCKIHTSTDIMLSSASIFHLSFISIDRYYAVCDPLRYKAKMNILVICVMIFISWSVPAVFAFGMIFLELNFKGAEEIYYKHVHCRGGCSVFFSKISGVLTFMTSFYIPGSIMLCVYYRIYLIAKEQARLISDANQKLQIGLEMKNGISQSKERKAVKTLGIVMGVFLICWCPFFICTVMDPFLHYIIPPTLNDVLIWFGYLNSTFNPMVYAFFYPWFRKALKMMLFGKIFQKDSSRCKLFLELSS
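Assay system: CHO-derived RD-HGA16 cells stably expressing human TAAR1 plus Gα16. Timing: 140 s kinetic read after compound, 140 s after agonist. Technique: kinetic Fluo-8 calcium fluorescence measurement. Measure: % inhibition of agonist calcium response.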
NTR1 ag: activates human neurotensin receptor 1; actives 0.17% (n = 330,000); NTR1-U2OS beta-arrestin-GFP spot imaging, agonist mode; activation, % at 20 µM; P30989;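 active = activation at or above 40% of the spot to cytoplasm intensity ratio, with at least 20 cells analyzed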;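 note: 0% = DMSO without peptide and 100% = 100 nM NTR1 peptide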
Target sequence (P30989 whole entry, looked up): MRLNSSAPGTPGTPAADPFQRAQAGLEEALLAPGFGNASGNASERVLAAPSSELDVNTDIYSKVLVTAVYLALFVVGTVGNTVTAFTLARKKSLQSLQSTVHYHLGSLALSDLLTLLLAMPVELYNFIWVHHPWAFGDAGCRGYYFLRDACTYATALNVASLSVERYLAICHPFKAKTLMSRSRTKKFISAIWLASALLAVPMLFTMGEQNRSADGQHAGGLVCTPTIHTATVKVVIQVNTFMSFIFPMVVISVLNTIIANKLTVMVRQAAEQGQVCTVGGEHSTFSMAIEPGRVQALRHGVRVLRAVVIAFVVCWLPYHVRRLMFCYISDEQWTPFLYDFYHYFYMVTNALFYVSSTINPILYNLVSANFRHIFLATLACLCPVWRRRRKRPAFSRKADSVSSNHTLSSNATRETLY
TAAR1 ag: human TAAR1 agonism; Q96RJ0; CHO RD-HGA16 TAAR1, Fluo-8 calcium fluorescence; vehicle wells 0%, saturating PEA agonist 100%; AID 624467; actives 0.99% (n = 360,000); activation, % at 3 µM;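 active = activation above the mean activation of all test compounds in the run plus 3 SD, cut at about 38% in these data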
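Repeats: no replicates (n 1) | Material: CHO-derived RD-HGA16 cells with stable Gα16 and human TAAR1 | Technique: Kinetic Fluo-8 calcium fluorescence | Schedule: 17-24 h seeding, 75 min 37 °C dye, 30 min RT | Evaluation: % activation from peak over basal fluorescence ratio, DMSO-to-PEA scaled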
CHO parental Ca: counter-screen for OX1R antagonists: effect in parental CHO cells; actives 0.63% (n = 330,000); AID 463079; parental CHO-K1, ATP-induced calcium, Fluo-8 fluorescence; inhibition, % at 5.6 µM;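 active = inhibition above that plate's mean sample inhibition plus 3 SD, cut at about 26% in these data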;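 note: 0% = ATP-challenged DMSO wells and 100% = DMSO wells without ATP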
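Material: parental CHO cells / Compound: single nominal dose of 5.6 µM per compound / Signal: Fluo-8 fluorescence / Replicates: singlicate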
TAAR1 nonsel count: nonselective antagonism, TAAR1 counter-screen | inhibition, % at 3 µM | shares compounds with TAAR1 antag | AID 651780 | counterscreen cell line, calcium fluorescence, antagonist mode | actives 77% (n = 2,400); in the data active = inhibition above about 22%;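 note: CHO-Ga16 host cells stimulated with ATP at an EC80 level; 0% = agonist EC80 plus vehicle and 100% = vehicle without agonist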
TAAR1 ant conf: human TAAR1 antagonism, confirmed. shares compounds with TAAR1 antag. TAAR1-expressing cells, fluorescence antagonist read-out. inhibition, % at 3 µM. actives 40% (n = 2,400); in the data active = inhibition above about 49%;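 note: CHO-Ga16 host cells challenged with agonist PEA near its EC80; 0% = agonist at EC80 plus vehicle and 100% = vehicle with no agonist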
Ga16 ag counter: counter-screen for TAAR1 antagonists: nonselective Ga16 agonists; shares compounds with TAAR1 antag; actives 18% (n = 2,400); activation, % at 3 µM; AID 651953; Ga16-expressing cells, calcium fluorescence, agonist counterscreen; in the data active = activation above about 12%;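 note: 0% = vehicle wells and 100% = saturating stimulus response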
TAAR1 ag counter: counter-screen for human TAAR1 antagonists: TAAR1 agonists | shares compounds with TAAR1 antag | hTAAR1 cell line, fluorescence activation, agonist mode | activation, % at 3 µM | actives 2% (n = 2,400); in the data active = activation above about 37%;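 note: CHO cells stably expressing TAAR1 with calcium dye readout; 0% = DMSO vehicle and 100% = full agonist response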
An asterisk follows results filed as active; · = no result shown.

SMILES	OX1R antag-1	OX1R antag-2	TAAR1 antag	NTR1 ag	TAAR1 ag	CHO parental Ca	TAAR1 nonsel count	TAAR1 ant conf	Ga16 ag counter	TAAR1 ag counter
COc1ccc(CCNC(=O)c2ccc(-c3ccc([N+](=O)[O-])cc3)o2)cc1OC	1.3	13.5	61.1*	·	13.0	-0.1	22.0*	34.4	11.1	9.6
COc1ccc(-c2nc(NC(=O)c3ccc(OCC(=O)Nc4ccc(F)cc4)c(OC)c3)sc2C)cc1	-14.2	8.6	65.2*	13.9	7.4	-16.8	29.9*	47.3	9.6	10.4
Cc1cccc(N=C2NC(=O)/C(=C/c3cccs3)S2)c1	-23.0	41.1	-1.3	0.8	1.7	-27.0	·	·	·	·
COc1ccc(-c2cc(NC(=O)Cc3c(C)[nH]c4ccccc34)ccc2Nc2cccnc2)cc1OC	·	·	22.7	·	2.0	·	·	·	·	·
COc1cccc(N2CCN(C(=O)c3cc(C)oc3C)CC2)c1	-2.7	11.1	-14.1	-1.9	-0.8	-10.9	·	·	·	·
O=C(Nc1cccnc1)c1cc(F)c(F)cc1Cl	-4.3	25.6	-18.6	-0.1	7.8	-1.1	·	·	·	·
Brc1ccc(NCc2cccc3ccccc23)nc1	-26.8	11.3	18.9	6.0	6.0	-14.4	·	·	·	·
C[C@@H]1NS(=O)(=O)c2c(F)cccc2O[C@@H]1c1ccccc1	·	·	7.9	·	-0.7	·	·	·	·	·
C=CC[C@@H](CC(=O)NCCO)C(=O)NC[C@H](OC(=O)[C@@H](CC=C)Cc1ccc(F)cc1)c1ccccc1	-1.0	32.8	78.0*	1.1	30.7	-12.1	31.5*	63.3*	12.7*	15.3
O=Cc1ccc(/C=C2\c3ccccc3C(=O)N2c2ccccc2)o1	·	·	2.0	·	1.4	·	·	·	·	·
CCOC(=O)c1c(C)[nH]c(C(=O)N/N=C\c2ccccc2Cl)c1C	2.4	27.1	54.9*	15.9	8.3	-19.6	37.6*	55.9*	11.3	10.0
COc1ccc([C@H]2CC(=O)C=C(c3cccc(C(C)C)c3)C2)cc1	-12.4	2.1	50.5*	3.2	8.7	-14.3	12.9	18.2	5.3	9.5
CCOc1ccc(NC(=O)Cn2nnc(C(=O)NCc3ccc(OC)cc3)c2N)cc1	-10.3	4.9	-17.6	-0.5	3.4	4.3	·	·	·	·
COc1cc(-n2c(C)cc(O)cc2=O)ccc1Cl	·	·	-11.7	·	0.5	·	·	·	·	·
CCOC(=O)CN1CCCc2nc(-c3ccc(OC)cc3)ccc21	·	·	-12.3	·	0.0	·	·	·	·	·
COc1ccc(CSc2ccc(-c3nc4ccccn4c3NCc3ccccc3)cc2OC)cc1	-34.0	27.9	71.4*	3.1	17.6	-3.4	30.2*	47.6	3.8	8.9
CCC(=O)N1CCN(c2ccccc2NC(=O)c2ccc(-c3cccc([N+](=O)[O-])c3)o2)CC1	-23.1	11.6	55.3*	9.9	12.2	-22.7	25.9*	49.8*	6.1	2.4
Cc1cc[n+](-c2[nH]c(=O)sc2/C=N/N=C(\[O-])c2ccccc2)cc1	-9.7	28.5	2.7	0.1	2.1	-8.2	·	·	·	·
O=C(NCCSc1ccc(Br)cc1)c1ccc2nc[nH]c2c1	-8.8	18.3	-2.6	1.3	7.8	-0.8	·	·	·	·
O=C(CCCOc1ccc(Cl)cc1Cl)N1CCCc2ccccc21	-29.1	10.5	49.9*	13.5	5.9	-42.1	14.0	12.2	0.4	-0.8
COc1cccc2cc(-c3cc(=O)oc4ccc(O)cc34)oc12	-32.9	8.5	50.5*	7.2	4.8	-14.5	17.2	24.2	3.5	0.7
COc1cc(NC(=O)c2cc3ccccc3o2)c(OC)cc1Cl	-13.3	-4.5	55.3*	11.6	10.3	-23.2	16.5	53.7*	0.2	1.3
COCCNC(=O)c1ccc(-c2ccc(OC)cc2C)c2ccoc12	·	·	-50.0	·	-0.1	·	·	·	·	·
CCN(CC(=O)Nc1c(F)cccc1F)C(=O)c1ccccn1	5.6	1.2	2.8	-0.8	7.1	1.1	·	·	·	·
Cc1nc(SC2CC(=O)N(c3ccccc3)C2=O)n[nH]1 (stereo unspecified)	0.4	-4.0	-5.6	2.0	6.1	-2.2	·	·	·	·
SMILES	OX1R antag-1	OX1R antag-2	TAAR1 antag	NTR1 ag	TAAR1 ag	CHO parental Ca	TAAR1 nonsel count	TAAR1 ant conf	Ga16 ag counter	TAAR1 ag counter
COc1ccccc1N1CCN(C(=O)/C=C/c2ccccc2)CC1	-24.3	12.7	105.1*	-7.9	15.8	-13.6	6.1	4.8	0.6	4.0
O=C(Nc1cccc(NC(=O)c2ccc(-c3cccc(Br)c3)o2)c1)c1ccco1	10.8	26.2	52.1*	7.8	16.2	-10.2	25.4*	47.6	7.8	5.3
O=C1NN=C2CCCCCC12 (stereo unspecified)	·	·	-7.2	·	1.9	·	·	·	·	·
O=C(Nc1ccc(CN2CCOCC2)cc1)c1cccc(-c2cc3ccccc3oc2=O)c1	-21.4	8.9	63.6*	2.3	14.9	-14.8	27.3*	46.9	8.8	5.5
O=C(C1CCCCC1)N1CCc2[nH]c3ccc(F)cc3c2C1	-7.7	2.2	-12.4	2.9	11.9	-8.7	·	·	·	·
COc1ccc(S(=O)(=O)N2CCOC2CNC(=O)C(=O)NCCc2ccccc2)cc1OC (stereo unspecified)	-20.1	9.5	-3.0	0.2	19.9	-11.1	·	·	·	·
COc1ccc(-c2noc(CCC(=O)N3CCN(c4ccccc4C(F)(F)F)CC3)n2)cc1	-2.0	10.1	64.8*	3.2	5.4	-14.8	28.1*	47.6	10.8	14.9
COc1cc(NC(=O)c2ccno2)cc(C(=O)Nc2cccc(C(F)(F)F)c2)c1	14.6	18.2	38.1	-0.9	18.0	26.8	·	·	·	·
COCc1cc(N2CCNC[C@H]2C)ccc1N1CCN(Cc2ccccc2)[C@@H](C)C1	·	·	-7.2	·	2.8	·	·	·	·	·
COc1cccc(NC(=O)c2cc(-c3ccccn3)nc3ccccc23)c1	-6.9	11.3	56.3*	1.6	18.0	-17.6	27.9*	42.4	6.7	3.6

Assay outcomes as filed in PubChem BioAssay.
